The full list was thinned out, with hits kept by preference.
UPR XBP1 act: adaptive UPR (XBP1) activation; actives 0.33% (n = 330,000); activation, % at 20 µM; CHO-XBP1 luciferase reporter, IRE1-XBP1 UPR activation, luminescence; percent of tunicamycin response, DMSO as zero;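 active means versus positive control, 20 µM dose yields 30% or more activation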
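Material – CHO cell line with stable XBP1 luciferase reporter · Buffer or medium – F12 plus 10% FBS · Compound – single point, 20 µM final compound, 1% DMSO · Schedule – 16-18 h cell attachment at 37 °C, then 6 h compound exposure · Signal – Steady-Glo luminescence read · Benchmarks – high control tunicamycin 10 µg/mL final, low control DMSO vehicle only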
B2AR ag: activates human beta-2 adrenergic receptor causing internalization; actives 0.43% (n = 340,000); AID 504454; Am2.2-beta2AR cells, FAP receptor internalization, flow cytometry; P07550; response, % (no concentration beside the values);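 active means response above a set limit, near 3 SD of response in nonfluorescent compounds, cut at about 42% in these data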
Target sequence (P07550 whole entry, looked up): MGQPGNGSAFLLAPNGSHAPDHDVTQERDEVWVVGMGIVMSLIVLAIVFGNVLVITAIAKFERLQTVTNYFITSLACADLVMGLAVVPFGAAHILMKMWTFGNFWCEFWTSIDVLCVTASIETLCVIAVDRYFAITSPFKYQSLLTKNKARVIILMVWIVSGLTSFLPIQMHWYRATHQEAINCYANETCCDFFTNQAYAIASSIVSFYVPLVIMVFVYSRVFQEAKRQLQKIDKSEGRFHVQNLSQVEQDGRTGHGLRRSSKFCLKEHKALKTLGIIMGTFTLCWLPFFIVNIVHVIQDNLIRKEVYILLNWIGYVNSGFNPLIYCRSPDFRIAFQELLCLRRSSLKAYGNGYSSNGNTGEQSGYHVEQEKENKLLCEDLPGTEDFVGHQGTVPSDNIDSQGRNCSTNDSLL
VLA-4 inh: inhibition in a human VLA-4 binding assay. P13612. VLA-4 expressing cells, ligand binding flow cytometry. inhibition, % (about 7 µM as worked out from the volumes in the protocol). actives 0.2% (n = 330,000); in the data active means inhibition above about 50%
CHOP inh: blocks CHOP induction under ER stress. actives 3.8% (n = 220,000). inhibition, % at 10 µM. CHO-K1 CHOP-promoter luciferase, tunicamycin-induced, 15-18 h;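 active means compounds that reduced the stress-induced luciferase reporter signal by more than about 70% of percent inhibition, limit read from the data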
UPR CHOP act: activators of apoptotic arm of unfolded protein response (CHOP); activation, % at 10 µM; actives 0.34% (n = 330,000); CHO-CHOP luciferase reporter, UPR activation, luminescence; percent of tunicamycin response over DMSO baseline;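 active means at 10 µM dose, activation of 40% or more, normalized to positive control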
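Material: CHO-CHOP cells, stable luciferase reporter of PERK-eIF2a-CHOP signalling; quantity: 500 reporter cells seeded per well; buffer or medium: F12 medium containing 10% fetal bovine serum; compound: one dose, 10 µM in 0.5% DMSO; incubation: 6 h compound treatment, 37 °C; measured by: Steady-Glo luciferase luminescence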
CHOP confirm: confirmation of CHOP induction inhibitors; shares compounds with CHOP inh; actives 45% (n = 2,100); inhibition, % at 10 µM; CHO-CHOP promoter luciferase reporter, tunicamycin-induced, luminescence;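 active means mean of three repeat readings of reporter signal inhibition above a set limit, cut at about 70% in these data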
Each line names hits and unclear results; the compound was inactive in the other large screens (follow-up assays come after a bar, where shown).

O=C(Nc1nc2ccc(SC(F)F)cc2s1)c1ccc(NS(=O)(=O)c2ccc(F)c(F)c2)cc1	CHOP inh 106 | CHOP confirm inactive
Cc1ccc(SCc2cc(=O)[nH]c(Nc3nc(C)c4ccc(C)cc4n3)n2)cc1	none
N#C/C(=C/c1ccc(N2CCCCC2)o1)c1cccc(F)c1	CHOP inh 103 | CHOP confirm inactive
COc1ccccc1C(CNC(=O)CNC(=O)c1cccc(Cl)c1)N1CCCC1 (stereo not drawn)	none (no result: UPR XBP1 act, VLA-4 inh, CHOP inh, UPR CHOP act)
CNC(=O)/C(C#N)=C/c1ccc(-c2ccc(Cl)cc2)o1	CHOP inh 97.2 | CHOP confirm inactive
Fc1cc(F)c2nc(Nc3nc4cc5c(cc4s3)OCO5)sc2c1	CHOP inh 109 (no result: UPR XBP1 act, UPR CHOP act) | CHOP confirm 84
CCCN1C(=O)c2ccccc2NC1c1ccc(Cl)c(Cl)c1 (stereo not drawn)	none (no result: CHOP inh)
OC(c1ccc(OCc2ccccc2)cc1)c1nnc(-c2ccccc2)o1 (stereo not drawn)	CHOP inh 97.1 | CHOP confirm inactive
CCOc1ccc(NC(=O)c2ccccc2NC(=O)CN(C)CC(=O)Nc2ccc(C)cc2)cc1	CHOP inh 107 | CHOP confirm inactive
FC(F)(F)c1cccc(CN2CCC(c3cc(-c4cccs4)n[nH]3)CC2)c1	CHOP inh 104 | CHOP confirm 94
O=C(COc1ccc(Br)cc1)N1CCN(c2ncccn2)CC1	none (no result: CHOP inh)
COc1ccc(NS(=O)(=O)c2ccc3oc(SCc4ccc(F)cc4)nc3c2)cc1	CHOP inh 96 | CHOP confirm inactive
Cc1ccc2nc(SC(C(=O)Nc3ccc(F)cc3)c3ccccc3)[nH]c2c1 (stereo not drawn)	CHOP inh 106.4 | CHOP confirm inactive
COc1ccc(-c2ccccc2[C@H]2[C@@H]3C=CC[C@@H](C)[C@@H]3C(=O)N2Cc2ccccc2)cc1	none (no result: VLA-4 inh, CHOP inh)
Cc1cc(C)n2nc(C(=O)OCC(=O)N(CC(C)C)C3CCS(=O)(=O)C3)nc2n1 (stereo not drawn)	none (no result: CHOP inh)
CCCn1c(SCC(=O)c2ccc3c(c2)NC(=O)CO3)nc2ccccc21	CHOP inh 103 | CHOP confirm inactive
CC(=O)c1ccc(OCCCC(=O)Nc2cccc(-c3nn[nH]n3)c2)cc1	none (no result: CHOP inh)
O=C(Nc1ccccc1N1CCCC1)c1cccnc1	none
Cc1ccc(N(CC(=O)N2CCN(c3ccccc3F)CC2)S(=O)(=O)c2c(C)noc2C)cc1	none (no result: CHOP inh)
COc1ccc(NC(=S)NC(NC(=O)/C=C/c2ccccc2)C(Cl)(Cl)Cl)cc1 (stereo not drawn)	CHOP inh 107 | CHOP confirm 122
CC(C)c1nnc(N2C(=O)c3oc4ccccc4c(=O)c3C2c2ccco2)s1 (stereo not drawn)	CHOP inh 112 | CHOP confirm 110
CCOCCCNC(=O)/C(C#N)=C/c1cc(OC)c(O)c([N+](=O)[O-])c1	none
O=C(Nc1cccc(O)c1)C(Cc1ccccc1)N1C(=O)c2cccc3cccc(c23)C1=O (stereo not drawn)	CHOP inh 109 | CHOP confirm inactive
Cn1c(SCC(=O)N2CC(=O)Nc3ccccc32)nc2ccccc2c1=O	none (no result: CHOP inh)
Cc1ccc(Cn2nnc3c(=O)n(CC(=O)NCc4ccccc4)cnc32)cc1	none
Cc1ccc(S(=O)(=O)NCCSCc2ccccc2)cc1	none
O=C1NC(O)=NC1(c1ccccc1)c1ccccc1	none (no result: UPR XBP1 act, B2AR ag, VLA-4 inh, UPR CHOP act)
CON=C1C=C(C)C(=O)C(C)=C1C	none (no result: UPR XBP1 act, VLA-4 inh, CHOP inh, UPR CHOP act)
COc1ccc(Cl)cc1S(=O)(=O)N(C)CC(=O)N1CCCC1	none (no result: CHOP inh)
Cc1cccc(NC(=O)/C(=C\c2ccc([N+](=O)[O-])o2)NC(=O)c2ccc(Cl)cc2)c1	CHOP inh 101 (no result: UPR XBP1 act, UPR CHOP act) | CHOP confirm inactive
O=[N+]([O-])/C=C\c1ccc(N2CCCC2)c(F)c1	CHOP inh 109 (no result: UPR XBP1 act, VLA-4 inh, UPR CHOP act) | CHOP confirm inactive
Oc1ccc(Br)cc1-c1cc(-c2ccccc2Cl)[nH]n1	none
Oc1ccccc1-n1c(-c2ccccc2)ccc1-c1ccccc1	CHOP inh 104 | CHOP confirm 119
COc1ccnc(CS(=O)c2nc3cc(C(O)(F)F)ccc3[nH]2)c1OC (stereo not drawn)	none (no result: CHOP inh)
CS(=O)(=O)c1ccc2nc(NC(=O)c3ccc(NS(=O)(=O)c4ccc(F)c(F)c4)cc3)sc2c1	none
CNc1nc(-c2ccccc2)[n+](-c2ccc(C)cc2)s1	CHOP inh 97 (no result: UPR XBP1 act, UPR CHOP act) | CHOP confirm inactive
